Data: ChEMBL document CHEMBL1154887, “Pycnanthulignenes A-D, antimicrobial cyclolignene derivatives from the roots of Pycnanthus angolensis” (2010)
In brackets after ≈: the same amount, converted by molar mass.

Legend:
[1] = tested on: Klebsiella pneumoniae; test: Antibacterial activity against beta ampicillin resistant Klebsiella pneumoniae LMP 803 after 24 hrs by microbroth dilution method; format: functional
How it was run: (§1)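 For MMC, wells with no colour change after the INT step of the microbroth dilution assay were subcultured onto MHA agar and incubated at 37 °C for 24 h. MMC is the lowest concentration giving no growth after subculture. The assay was repeated three times.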

[2] = tested on: Escherichia coli; test: Antibacterial activity against beta lactamase positive Escherichia coli LMP 701 after 24 hrs by microbroth dilution method; format: functional
How it was run: (§2)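 Minimal microbicidal concentration taken after the microbroth dilution MIC assay. MMC is the lowest concentration giving no growth after subculture.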

[3] = tested on: Salmonella enterica; test: Antibacterial activity against chloramphenicol-resistant Salmonella typhi LMP 706 after 30 mins by microbroth dilution method; format: functional, Salmonella enterica subsp. enterica serovar Typhi
How it was run: (§3)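 Microbroth dilution MIC, done in three independent repeats. After incubation, 0.2 mg/mL p-iodonitrotetrazolium chloride was added and plates were held at 37 °C for 30 min. Viable cells reduce the yellow dye to pink.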

[4] = tested on: Microsporum audouinii; test: Antifungal activity against Microsporum audouinii LMP 725D after 24 hrs by microbroth dilution method; format: functional; how it was run: as §2
[5] = tested on: Staphylococcus aureus; test: Antibacterial activity against methicillin-resistant Staphylococcus aureus LMP 805 after 30 mins by microbroth dilution method; format: functional; how it was run: as §3
[6] = tested on: Staphylococcus aureus; test: Antibacterial activity against methicillin-resistant Staphylococcus aureus LMP 805 after 24 hrs by microbroth dilution method; format: functional; how it was run: as §1
[7] = tested on: Escherichia coli; test: Antibacterial activity against beta lactamase positive Escherichia coli LMP 701 after 30 mins by microbroth dilution method; format: functional
How it was run: (§4)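 Microbroth dilution, run three times. After incubation, 0.2 mg/mL p-iodonitrotetrazolium chloride was added and plates were held 30 min at 37 °C. Viable cells reduce the yellow dye to pink. MIC is the lowest concentration that prevented the colour change and gave complete growth inhibition.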

[8] = tested on: Citrobacter freundii; test: Antibacterial activity against chloramphenicol-resistant Citrobacter freundii LMP 802 after 30 mins by microbroth dilution method; format: functional; how it was run: as §3
[9] = tested on: Pseudomonas aeruginosa; test: Antibacterial activity against beta carbenicillin resistant Pseudomonas aeruginosa LMP 804 after 30 mins by microbroth dilution method; format: functional; how it was run: as §3
[10] = tested on: Shigella dysenteriae; test: Antibacterial activity against beta lactamase positive Shigella dysenteriae LMP 606 after 30 mins by microbroth dilution method; format: functional; how it was run: as §3
[11] = tested on: Shigella dysenteriae; test: Antibacterial activity against beta lactamase positive Shigella dysenteriae LMP 606 after 24 hrs by microbroth dilution method; format: functional; how it was run: as §1
[12] = tested on: Candida albicans; test: Antifungal activity against Candida albicans LMP 709U after 24 hrs by microbroth dilution method; format: functional; how it was run: as §2
[13] = tested on: Candida albicans; test: Antifungal activity against Candida albicans LMP 709U […] by microbroth dilution method; format: functional; how it was run: as §4
[14] = tested on: Klebsiella pneumoniae; test: Antibacterial activity against beta ampicillin resistant Klebsiella pneumoniae LMP 803 after 30 mins by microbroth dilution method; format: functional; how it was run: as §3
[15] = tested on: Microsporum audouinii; test: Antifungal activity against Microsporum audouinii LMP 725D after 30 mins by microbroth dilution method; format: functional; how it was run: as §4
[16] = tested on: Pseudomonas aeruginosa; test: Antibacterial activity against beta carbenicillin resistant Pseudomonas aeruginosa LMP 804 after 24 hrs by microbroth dilution method; format: functional; how it was run: as §1
[17] = tested on: Citrobacter freundii; test: Antibacterial activity against chloramphenicol-resistant Citrobacter freundii LMP 802 after 24 hrs by microbroth dilution method; format: functional; how it was run: as §1
[18] = tested on: Salmonella enterica; test: Antibacterial activity against chloramphenicol-resistant Salmonella typhi LMP 706 after 24 hrs by microbroth dilution method; format: functional, Salmonella enterica subsp. enterica serovar Typhi; how it was run: as §1
[19] = Salmonella enterica subsp. enterica serovar Typhi

| Molecule | MMC [1] | MMC [2] | MIC ([3]; LMP 706, 0.5 h) | MMC [4] | MIC ([5]; LMP 805, 0.5 h) | MMC [6] | MIC ([7]; LMP 701, 0.5 h) | MIC ([8]; LMP 802, 0.5 h) | MIC ([9]; LMP 804, 0.5 h) | MIC ([10]; LMP 606, 0.5 h) | MMC [11] | MMC [12] | MIC [13] | MIC ([14]; LMP 803, 0.5 h) | MIC ([15]; 0.5 h) | MMC [16] | MMC [17] | other results |
| --- | --- | --- | --- | --- | --- | --- | --- | --- | --- | --- | --- | --- | --- | --- | --- | --- | --- | --- |
| COc1cc2c(cc1OC)[C@H](c1ccc(O)cc1)[C@@H](C)C(C)=C2 [PYCNANTHULIGNENE A] | >78.12 µg/mL | 39.1 µg/mL | 19.5 µg/mL (≈ 62.9 µM) | 78.12 µg/mL | 9.76 µg/mL (≈ 31.4 µM) | 19.53 µg/mL | 19.5 µg/mL (≈ 62.8 µM) | 39.1 µg/mL (≈ 126 µM) | 78.1 µg/mL (≈ 252 µM) | 39.1 µg/mL (≈ 126 µM) | 78.1 µg/mL | 39.06 µg/mL | 19.5 µg/mL (≈ 62.9 µM) | 78.1 µg/mL (≈ 252 µM) | 39.1 µg/mL (≈ 126 µM) | >78.12 µg/mL |  |  |
| COc1ccc(-c2c(C)c(C)cc3cc4c(cc23)OCO4)cc1 [PYCNANTHULIGNENE C] | >78.1 µg/mL | 78.1 µg/mL | 39.1 µg/mL (≈ 127 µM) | 78.1 µg/mL | 19.5 µg/mL (≈ 63.7 µM) | 39.1 µg/mL | 19.5 µg/mL (≈ 63.7 µM) | 39.1 µg/mL (≈ 127 µM) | > 78.1 µg/mL | 39.1 µg/mL (≈ 128 µM) | >78.1 µg/mL | 39.06 µg/mL | 19.5 µg/mL (≈ 63.7 µM) | 78.1 µg/mL (≈ 255 µM) | 39.1 µg/mL (≈ 127 µM) | >78.12 µg/mL | 78.12 µg/mL | MMC [18]: 78.12 µg/mL |
| GENTAMICIN |  |  |  |  |  |  |  |  |  |  |  |  |  |  |  |  |  | MIC [3, 19]: 9.76 µg/mL; MIC [5]: 4.88 µg/mL; MIC [7]: 4.88 µg/mL; MIC [8]: 4.88 µg/mL; MIC [9]: > 9.76 µg/mL; MIC [10]: 4.88 µg/mL; MIC [14]: 19.5 µg/mL; MIC [15]: 4.88 µg/mL |
| NYSTATIN | 19.5 µg/mL | 9.8 µg/mL |  | 9.8 µg/mL |  |  |  |  |  |  | 9.8 µg/mL | 9.8 µg/mL |  |  |  | 19.5 µg/mL | 9.8 µg/mL | MMC [18, 19]: 19.5 µg/mL |
